{
  "source": "ChEMBL document CHEMBL1158487",
  "about": "“Small molecule chloropyramine hydrochloride (C4) targets the binding site of focal adhesion kinase and vascular endothelial growth factor receptor 3 and suppresses breast cancer growth in vivo” (J Med Chem, 2009)",
  "key": {"PANC-1": {"test_system": "PANC-1", "test": "Cytotoxicity against human PANC1 cells after 72 hrs by MTS assay", "type": "functional, cell-based", "conditions": "PANC-1, 72 h", "summary_of_the_method": "(§1)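 MTS viability assay, read as mitochondrial dehydrogenase activity of metabolically active cells. Cells were seeded at 5.0 × 10^3 per well and attached overnight. Fresh medium with or without compound was added, followed by 72 h exposure at increasing concentrations. Error shown as ±SEM.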"}, "[1]": {"test": "Cytotoxicity against human C8161 cells after 72 hrs by MTS assay", "type": "functional, cell-based", "conditions": "C8161, 72 h", "summary_of_the_method": "as §1"}, "HT-29": {"test_system": "HT-29", "test": "Cytotoxicity against human HT-29 cells after 72 hrs by MTS assay", "type": "functional, cell-based", "conditions": "HT-29, 72 h", "summary_of_the_method": "as §1"}, "BT-474 [2]": {"test_system": "BT-474", "test": "Cytotoxicity against human BT474 cells assessed as reduction in viability at 1 uM after 48 hrs by MTS assay", "type": "functional", "summary_of_the_method": "(§2)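 Viability measured by MTS after 48 h exposure. Cells were seeded at 5.0 × 10^3 per well and attached overnight before compound-containing medium was added. BT474 is a […] subclone grown in RPMI-1640 with 10% FBS and 250 µg/ml insulin. MCF7 stable clones carried either empty pcDNA3 or VEGFR-3. Mean ± SEM, ≥3 experiments, two-tailed t test.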"}, "[3]": {"test": "Cytotoxicity against human MCF10A cells assessed as cell viability at 0.1 to 10 uM by MTS assay", "type": "cell-based", "conditions": "mcf-10a", "summary_of_the_method": "(§3)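 MTS cell survival assay. Cells were plated at 5.0 × 10^3 per well and allowed to attach overnight, then given fresh medium with or without compound for the designated time. Absorbance was read per the kit protocol. Mean ± SEM of three or more independent experiments.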"}, "BT-474 [4]": {"test_system": "BT-474", "test": "Cytotoxicity against human BT474 cells assessed as cell viability at 0.1 to 10 uM by MTS assay", "type": "functional, cell-based", "summary_of_the_method": "as §3"}, "MCF7 [5]": {"test_system": "MCF7", "test": "Cytotoxicity against human MCF7 cells expressing VEGFR3 assessed as cell viability after 48 hrs by MTS assay", "type": "functional, cell-based", "summary_of_the_method": "as §2"}, "[6]": {"test": "Cytotoxicity against human MCF10A cells assessed as cell viability at 100 uM by MTS assay", "type": "cell-based", "conditions": "mcf-10a", "summary_of_the_method": "as §3"}, "BT-474 [7]": {"test_system": "BT-474", "test": "Cytotoxicity against human BT474 cells assessed as cell viability at 100 uM by MTS assay", "type": "functional, cell-based", "summary_of_the_method": "as §3"}, "MCF7 [8]": {"test_system": "MCF7", "test": "Antiproliferative activity against human MCF7 cells expressing VEGFR3 after 48 hrs by BrdU incorporation assay", "type": "functional, cell-based", "summary_of_the_method": "(§4)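 Cells plated at 2.5 × 10^3 per well and allowed to attach overnight. Fresh growth medium with or without compound was added along with BrdU labelling reagent, and cells were incubated for the set time. BrdU incorporation was then read with a kit per the manufacturer. Data are mean ± SEM of three or more independent experiments, compared by two-tailed Student's t test.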"}, "BT-474 [9]": {"test_system": "BT-474", "test": "Antiproliferative activity against human BT474 cells after 48 hrs by BrdU incorporation assay", "type": "functional, cell-based", "summary_of_the_method": "as §4"}, "MCF7 [10]": {"test_system": "MCF7", "test": "Cytotoxicity against human MCF7 cells assessed as cell viability at 10 uM after 48 hrs by MTS assay", "type": "functional", "summary_of_the_method": "as §2"}, "BT-474 [11]": {"test_system": "BT-474", "test": "Induction of apoptosis in human BT474 cells at 10 uM by TUNEL assay", "type": "functional"}, "MCF7 [12]": {"test_system": "MCF7", "test": "Induction of apoptosis in human MCF7 cells at 10 uM after 48 hrs by TUNEL assay", "type": "functional"}, "MCF7 [13]": {"test_system": "MCF7", "test": "Induction of apoptosis in human MCF7 cells expressing VEGFR3 at 10 uM after 48 hrs by TUNEL assay", "type": "functional"}, "BT-474 [14]": {"test_system": "BT-474", "test": "Induction of apoptosis in human BT474 cells assessed as procaspase 8 activation after 48 hrs", "type": "functional, cell-based"}, "MCF7 [15]": {"test_system": "MCF7", "test": "Induction of apoptosis in human MCF7 cells assessed as procaspase 8 activation after 48 hrs", "type": "functional, cell-based"}, "MCF7 [16]": {"test_system": "MCF7", "test": "Induction of apoptosis in human MCF7 cells expressing VEGFR3 assessed as procaspase 8 activation after 48 hrs", "type": "functional, cell-based"}, "BT-474 [17]": {"test_system": "BT-474", "test": "Induction of apoptosis in human BT474 cells assessed as PARP degradation after 48 hrs", "type": "functional, cell-based"}, "MCF7 [18]": {"test_system": "MCF7", "test": "Induction of apoptosis in human MCF7 cells assessed as PARP degradation after 48 hrs", "type": "functional, cell-based"}, "MCF7 [19]": {"test_system": "MCF7", "test": "Induction of apoptosis in human MCF7 cells expressing VEGFR3 assessed as PARP degradation after 48 hrs", "type": "functional, cell-based"}, "BT-474 [20]": {"test_system": "BT-474", "test": "Decrease in colocalization of FAK-paxillin complex in human BT474 cells at 10 uM after 24 hrs by confocal microscopy", "type": "functional", "set-up": "scale not given: the % may be the effect or the level left", "summary_of_the_method": "(§5)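 Cells were treated for 24 h with DMSO or 10 µM compound, then dual-immunostained for FAK (Alexa Fluor 488) together with VEGFR-3 or paxillin (Alexa Fluor 546). Confocal microscopy with scatter-plot analysis gave the percentage of colocalized molecules.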"}, "BT-474 [21]": {"test_system": "BT-474", "test": "Decrease in colocalization of FAK-VEGFR3 complex in human BT474 cells at 10 uM after 24 hrs by confocal microscopy", "type": "functional", "set-up": "scale not given: the % may be the effect or the level left", "summary_of_the_method": "as §5"}, "MCF7 [22]": {"test_system": "MCF7", "test": "Decrease in colocalization of FAK-VEGFR3 complex in human MCF7 cells expressing VEGFR3 at 10 uM after 24 hrs by confocal microscopy", "type": "functional", "set-up": "scale not given: the % may be the effect or the level left", "summary_of_the_method": "as §5"}, "[23]": {"biological_target": "Focal adhesion kinase 1/vascular endothelial growth factor receptor 3 (Homo sapiens) (UniProt P35916+Q05397)", "sequence (P35916 whole entry, looked up)": "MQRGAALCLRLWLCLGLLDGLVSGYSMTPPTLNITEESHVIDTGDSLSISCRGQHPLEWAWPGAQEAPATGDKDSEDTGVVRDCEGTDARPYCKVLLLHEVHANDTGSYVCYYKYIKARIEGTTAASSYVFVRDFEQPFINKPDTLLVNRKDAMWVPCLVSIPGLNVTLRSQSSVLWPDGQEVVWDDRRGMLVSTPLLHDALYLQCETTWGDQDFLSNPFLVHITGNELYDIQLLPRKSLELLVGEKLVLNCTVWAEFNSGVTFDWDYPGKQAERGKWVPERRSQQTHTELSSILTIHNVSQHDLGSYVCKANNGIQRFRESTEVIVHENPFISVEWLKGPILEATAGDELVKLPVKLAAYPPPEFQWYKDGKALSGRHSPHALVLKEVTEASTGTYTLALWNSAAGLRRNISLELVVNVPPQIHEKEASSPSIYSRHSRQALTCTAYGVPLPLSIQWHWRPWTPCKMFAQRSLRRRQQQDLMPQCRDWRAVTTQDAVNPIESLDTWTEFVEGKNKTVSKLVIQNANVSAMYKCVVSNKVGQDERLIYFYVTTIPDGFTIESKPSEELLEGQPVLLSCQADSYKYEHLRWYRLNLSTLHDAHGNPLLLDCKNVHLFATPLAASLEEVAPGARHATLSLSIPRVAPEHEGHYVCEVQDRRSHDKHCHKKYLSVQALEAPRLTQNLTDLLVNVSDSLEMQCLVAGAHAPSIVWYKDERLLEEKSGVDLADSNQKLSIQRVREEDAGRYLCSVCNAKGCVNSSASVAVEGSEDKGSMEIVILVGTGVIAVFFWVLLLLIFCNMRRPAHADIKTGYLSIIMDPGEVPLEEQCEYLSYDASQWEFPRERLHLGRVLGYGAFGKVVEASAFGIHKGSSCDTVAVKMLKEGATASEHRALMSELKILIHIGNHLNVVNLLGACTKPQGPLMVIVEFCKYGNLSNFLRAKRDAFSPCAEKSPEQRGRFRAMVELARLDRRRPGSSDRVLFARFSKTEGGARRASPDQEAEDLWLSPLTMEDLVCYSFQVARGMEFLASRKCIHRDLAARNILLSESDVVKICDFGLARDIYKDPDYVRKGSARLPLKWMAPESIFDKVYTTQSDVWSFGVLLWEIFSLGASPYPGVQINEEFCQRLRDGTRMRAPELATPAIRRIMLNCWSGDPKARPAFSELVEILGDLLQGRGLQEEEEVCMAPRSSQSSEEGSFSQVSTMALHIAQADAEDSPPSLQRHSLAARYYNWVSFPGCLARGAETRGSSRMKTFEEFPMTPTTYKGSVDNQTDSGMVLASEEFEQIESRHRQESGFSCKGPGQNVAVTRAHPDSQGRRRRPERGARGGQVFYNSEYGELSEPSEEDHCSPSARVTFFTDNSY", "sequence (Q05397 whole entry, looked up)": "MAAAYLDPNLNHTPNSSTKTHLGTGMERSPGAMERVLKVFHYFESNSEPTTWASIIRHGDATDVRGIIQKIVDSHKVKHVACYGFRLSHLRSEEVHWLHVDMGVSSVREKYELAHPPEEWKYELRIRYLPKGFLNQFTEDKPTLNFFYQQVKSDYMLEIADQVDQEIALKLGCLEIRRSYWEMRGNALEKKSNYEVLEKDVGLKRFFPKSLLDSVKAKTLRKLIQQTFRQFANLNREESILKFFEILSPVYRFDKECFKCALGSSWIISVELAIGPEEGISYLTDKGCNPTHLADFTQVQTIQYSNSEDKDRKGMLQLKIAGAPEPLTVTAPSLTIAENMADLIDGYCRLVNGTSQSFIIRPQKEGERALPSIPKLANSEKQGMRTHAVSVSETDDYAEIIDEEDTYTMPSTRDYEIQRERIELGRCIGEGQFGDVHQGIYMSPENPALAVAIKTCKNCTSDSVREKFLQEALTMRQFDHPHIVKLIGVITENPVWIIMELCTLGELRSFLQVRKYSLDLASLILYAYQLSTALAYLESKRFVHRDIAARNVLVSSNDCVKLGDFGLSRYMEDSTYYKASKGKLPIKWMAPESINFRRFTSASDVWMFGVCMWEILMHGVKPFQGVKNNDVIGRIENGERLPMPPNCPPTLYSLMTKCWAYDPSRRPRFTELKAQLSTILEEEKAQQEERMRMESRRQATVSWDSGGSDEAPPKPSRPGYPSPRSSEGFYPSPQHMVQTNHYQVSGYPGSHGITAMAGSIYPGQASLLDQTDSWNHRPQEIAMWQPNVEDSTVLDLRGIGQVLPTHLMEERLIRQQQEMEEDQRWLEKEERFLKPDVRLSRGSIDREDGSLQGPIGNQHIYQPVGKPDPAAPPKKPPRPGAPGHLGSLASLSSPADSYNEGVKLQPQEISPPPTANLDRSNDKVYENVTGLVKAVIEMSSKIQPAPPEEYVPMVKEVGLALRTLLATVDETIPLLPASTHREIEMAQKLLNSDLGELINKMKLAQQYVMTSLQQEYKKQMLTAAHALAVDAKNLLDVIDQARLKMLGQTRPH", "test": "Disruption of FAK-VEGFR3 binding in human BT474 cells at 10 uM after 24 hrs by immunoprecipitation technique", "type": "cell-based", "conditions": "BT-474", "summary_of_the_method": "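BT474 cells were treated for 24 h with increasing concentrations and then lysed. Lysates were immunoprecipitated with anti-VEGFR-3 antibody, and co-precipitated FAK was detected by western blot.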"}, "[24]": {"biological_target": "Vascular endothelial growth factor receptor 3 (Homo sapiens) (UniProt P35916)", "sequence (P35916 whole entry)": "as the sequence (P35916 whole entry, looked up) above", "test": "Inhibition of VEGFR3 phosphorylation in human BT474 cells assessed as partial dephosphorylation at Tyr1063/1068 activation loop at 1 uM after 24 hrs by Western blotting", "type": "cell-based", "conditions": "BT-474"}, "[25]": {"biological_target": "Vascular endothelial growth factor receptor 3 (Homo sapiens) (UniProt P35916)", "test": "Inhibition of VEGFR3 phosphorylation in human BT474 cells assessed as complete dephosphorylation at Tyr1063/1068 activation loop at 10 uM by Western blotting", "type": "cell-based", "conditions": "BT-474", "summary_of_the_method": "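BT474 cells were exposed for 24 h to increasing doses (1 and 10 µM). Western blots of lysates were probed with a phospho-specific VEGFR-3 antibody for Tyr1063/1068 in the kinase activation loop.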"}, "[26]": {"biological_target": "Focal adhesion kinase 1 (Homo sapiens) (UniProt Q05397)", "sequence (Q05397 2-1052 limits assumed)": "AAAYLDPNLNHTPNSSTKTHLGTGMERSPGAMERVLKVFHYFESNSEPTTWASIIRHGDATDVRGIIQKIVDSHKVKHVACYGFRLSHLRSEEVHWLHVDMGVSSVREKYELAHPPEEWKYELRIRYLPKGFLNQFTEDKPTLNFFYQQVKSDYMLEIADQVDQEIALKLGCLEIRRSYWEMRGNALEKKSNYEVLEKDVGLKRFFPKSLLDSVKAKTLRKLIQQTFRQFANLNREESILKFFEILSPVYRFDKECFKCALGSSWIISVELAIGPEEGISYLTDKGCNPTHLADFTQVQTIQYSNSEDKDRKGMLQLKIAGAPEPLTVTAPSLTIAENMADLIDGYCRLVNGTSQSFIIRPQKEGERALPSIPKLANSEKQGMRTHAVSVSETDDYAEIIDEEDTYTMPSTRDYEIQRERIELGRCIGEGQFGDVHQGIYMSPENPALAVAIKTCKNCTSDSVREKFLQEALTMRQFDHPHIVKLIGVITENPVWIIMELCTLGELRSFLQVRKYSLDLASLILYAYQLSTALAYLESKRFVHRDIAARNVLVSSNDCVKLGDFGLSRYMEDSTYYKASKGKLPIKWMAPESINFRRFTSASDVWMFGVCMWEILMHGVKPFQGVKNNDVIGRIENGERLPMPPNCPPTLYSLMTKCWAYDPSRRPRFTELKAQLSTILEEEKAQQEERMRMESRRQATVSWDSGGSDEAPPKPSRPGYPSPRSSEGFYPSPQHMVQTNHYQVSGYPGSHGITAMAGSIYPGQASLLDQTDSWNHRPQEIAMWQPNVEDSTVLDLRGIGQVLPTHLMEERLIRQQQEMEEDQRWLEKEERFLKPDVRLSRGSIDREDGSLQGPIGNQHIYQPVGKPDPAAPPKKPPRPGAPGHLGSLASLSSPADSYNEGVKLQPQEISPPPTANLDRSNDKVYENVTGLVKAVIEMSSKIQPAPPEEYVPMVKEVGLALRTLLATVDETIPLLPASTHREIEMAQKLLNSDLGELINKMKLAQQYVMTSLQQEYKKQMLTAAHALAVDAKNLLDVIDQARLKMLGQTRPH", "test": "Inhibition of FAK phosphorylation in human BT474 cells assessed as partial dephosphorylation at 1 uM after 24 hrs by Western blotting", "type": "cell-based", "conditions": "BT-474"}, "[27]": {"biological_target": "Focal adhesion kinase 1 (Homo sapiens) (UniProt Q05397)", "test": "Inhibition of FAK phosphorylation in human BT474 cells assessed as decrease in total phosphorylation at 10 uM after 24 hrs by immunoprecipitation technique", "type": "cell-based", "conditions": "BT-474", "summary_of_the_method": "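MCF7-VEGFR-3 and BT474 cells were treated for 24 h at 10 µM or 1 µM. FAK was immunoprecipitated and blotted with anti-phosphotyrosine antibody 4G10 to assess total FAK tyrosine phosphorylation.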"}},
  "note": "Active and inactive are the calls of the source. No cut-off for these calls is given here.",
  "data": [
    {"compound": "CN(C)CCN(Cc1ccc(Cl)cc1)c1ccccn1.Cl", "note": "[CHLORPYRAMIN HYDROCHLORIDE]", "values": [
      {"measurement": "IC50", "setting": "PANC-1", "result": 1000, "unit": "nM"},
      {"measurement": "IC50", "setting": "[1]", "result": 1000, "unit": "nM"},
      {"measurement": "IC50", "setting": "HT-29", "result": 1000, "unit": "nM"},
      {"measurement": "Activity", "setting": "BT-474 [2]", "result": 40, "unit": "%"},
      {"measurement": "Activity", "setting": "[3]", "result": "Active"},
      {"measurement": "Activity", "setting": "BT-474 [4]", "result": "Active"},
      {"measurement": "Activity", "setting": "MCF7 [5]", "result": "Dose-dependent effect"},
      {"measurement": "Activity", "setting": "[6]", "result": "Active"},
      {"measurement": "Activity", "setting": "BT-474 [7]", "result": "Active"},
      {"measurement": "Activity", "setting": "MCF7 [8]", "result": "Dose-dependent effect"},
      {"measurement": "Activity", "setting": "BT-474 [9]", "result": "Dose-dependent effect"},
      {"measurement": "fold change (FC)", "setting": "MCF7 [10]", "result": 2},
      {"measurement": "Activity", "setting": "BT-474 [11]", "result": 60, "unit": "%"},
      {"measurement": "Activity", "setting": "MCF7 [12]", "result": 18, "unit": "%"},
      {"measurement": "Activity", "setting": "MCF7 [13]", "result": 76, "unit": "%"},
      {"measurement": "Activity", "setting": "BT-474 [14]", "result": "Dose-dependent effect"},
      {"measurement": "Activity", "setting": "MCF7 [15]", "result": "Dose-dependent effect"},
      {"measurement": "Activity", "setting": "MCF7 [16]", "result": "Dose-dependent effect"},
      {"measurement": "Activity", "setting": "BT-474 [17]", "result": "Dose-dependent effect"},
      {"measurement": "Activity", "setting": "MCF7 [18]", "result": "Dose-dependent effect"},
      {"measurement": "Activity", "setting": "MCF7 [19]", "result": "Dose-dependent effect"},
      {"measurement": "Activity", "setting": "BT-474 [20]", "result": 76, "unit": "%"},
      {"measurement": "Activity", "setting": "BT-474 [21]", "result": 45, "unit": "%"},
      {"measurement": "Activity", "setting": "MCF7 [22]", "result": 29, "unit": "%"},
      {"measurement": "Activity", "setting": "[23]", "result": "Active"},
      {"measurement": "Activity", "setting": "[24]", "result": "Active"},
      {"measurement": "Activity", "setting": "[25]", "result": "Active"},
      {"measurement": "Activity", "setting": "[26]", "result": "Active"},
      {"measurement": "Activity", "setting": "[27]", "result": "Active"}
    ]}
  ]
}
